{
  "source": "ChEMBL document CHEMBL5154634",
  "about": "“A Modular Synthetic Route Involving N-Aryl-2-nitrosoaniline Intermediates Leads to a New Series of 3-Substituted Halogenated Phenazine Antibacterial Agents” (J Med Chem, 2021)",
  "key": {"J774": {"test_system": "J774", "experiment": "Cytotoxicity against mouse J774 cells assessed as reduction in cell viability […] by Alamar blue assay", "type": "toxicity, cell-based"}, "Enterococcus faecium": {"test_system": "Enterococcus faecium", "experiment": "Antibacterial activity against vancomycin-resistant Enterococcus faecium ATCC 700221 assessed as bacterial growth inhibition incubated for 16 hrs by broth microdilution susceptibility test", "type": "functional", "in_short": "(§1)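 CLSI broth microdilution with 11 twofold dilutions (0.05–50 μM). Medium was LB for the staphylococci and BHI for VRE 700221. About 10^5 cells per well from a log-phase culture. […] DMSO vehicle up to 0.5% v/v. At least three independent experiments.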"}, "Enterococcus faecalis": {"test_system": "Enterococcus faecalis", "experiment": "Antibacterial activity against Enterococcus faecalis OG1RF ATCC 47077 assessed as bacterial growth inhibition incubated for 16 hrs by broth microdilution susceptibility test", "type": "functional"}, "Staphylococcus aureus [1]": {"test_system": "Staphylococcus aureus", "experiment": "Induction of iron starvation in methicillin-resistant Staphylococcus aureus BAA-1707 biofilms assessed as upregulation of MW0695 gene expression at 1/10XMBEC incubated for 4 hrs by RT-qPCR analysis", "type": "functional", "in_short": "(§2)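 MRSA BAA-1707 grown in TSB with 0.5% glucose to OD600 ~0.8–1.0, then biofilms formed 20 h at 37 °C statically in gelatin-coated 24-well plates. Biofilms treated 4 h at 37 °C with compound (1 μM or 1/10 MBEC) or DMSO vehicle. RNA extracted; only RIN ≥7 samples used. One-step SYBR RT-qPCR; ΔCT normalised to ptaA. Three independent experiments.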"}, "Staphylococcus aureus [2]": {"test_system": "Staphylococcus aureus", "experiment": "Induction of iron starvation in methicillin-resistant Staphylococcus aureus BAA-1707 biofilms assessed as upregulation of isdB gene expression at 1 uM incubated for 4 hrs by RT-qPCR analysis", "type": "functional", "in_short": "as §2"}, "Staphylococcus aureus [3]": {"test_system": "Staphylococcus aureus", "experiment": "Antibacterial activity against methicillin-resistant Staphylococcus aureus BAA-44 assessed as bacterial growth inhibition incubated for 16 hrs by broth microdilution susceptibility test", "type": "functional", "in_short": "as §1"}, "Staphylococcus aureus [4]": {"test_system": "Staphylococcus aureus", "experiment": "Antibacterial activity against methicillin-resistant Staphylococcus aureus clinical isolate 1 assessed as bacterial growth inhibition", "type": "functional"}, "Staphylococcus aureus [5]": {"test_system": "Staphylococcus aureus", "experiment": "Antibacterial activity against methicillin-resistant Staphylococcus aureus clinical isolate 2 assessed as bacterial growth inhibition", "type": "functional"}, "Staphylococcus aureus [6]": {"test_system": "Staphylococcus aureus", "experiment": "Antibiofilm activity against methicillin-resistant Staphylococcus aureus BAA-1707 biofilms assessed as biofilm eradication incubated for 24 hrs followed by incubation for 24 hrs in fresh medium by Calgary biofilm device assay", "type": "functional", "in_short": "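Calgary biofilm device. Mid-log culture diluted 1000-fold in TSB with 0.5% glucose; biofilms grown on pegs 24 h at 37 °C. Pegs washed and challenged with twofold compound dilutions for 24 h at 37 °C, then moved to fresh medium for 24 h. MBEC is the lowest concentration leaving wells non-turbid. At least three independent experiments.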"}, "Staphylococcus aureus [7]": {"test_system": "Staphylococcus aureus", "experiment": "Induction of iron starvation in methicillin-resistant Staphylococcus aureus BAA-1707 biofilms assessed as upregulation of MW0695 gene expression at 1 uM incubated for 4 hrs by RT-qPCR analysis", "type": "functional", "in_short": "as §2"}, "[8]": {"experiment": "Binding affinity to Fe2+ assessed as compound-Fe2+ complex formation by UV-vis spectroscopy"}, "[9]": {"test_system": "Staphylococcus epidermidis", "experiment": "Antibiofilm activity against methicillin-resistant Staphylococcus epidermidis ATCC 35984 biofilms assessed as reduction of viable biofilm cells at MBEC measured by CBD assay", "type": "functional", "in_short": "(§3)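 After the Calgary biofilm device assay, treated and untreated pegs were removed, sonicated 30 min in PBS and plated for CFU per peg. Log10 reduction of viable biofilm cells at the MBEC determined by comparison with untreated pegs. At least three independent experiments.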"}, "Staphylococcus aureus [10]": {"test_system": "Staphylococcus aureus", "experiment": "Induction of iron starvation in methicillin-resistant Staphylococcus aureus BAA-1707 biofilms assessed as upregulation of sbnC gene expression at 1 uM incubated for 4 hrs by RT-qPCR analysis", "type": "functional", "in_short": "as §2"}, "HeLa": {"test_system": "HeLa", "experiment": "Cytotoxicity against human HeLa cells assessed as reduction in cell viability incubated for 24 hrs by LDH release assay", "type": "toxicity, cell-based", "in_short": "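HeLa cells in DMEM with 10% FBS, treated at 70–80% confluence with 25, 50 and 100 μM for 24 h. LDH in supernatant measured by 30 min reaction at room temperature, then stop solution and absorbance at 490 nm. Controls: 2% Triton X-100 (maximum), medium only, DMSO vehicle. Three independent experiments.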"}, "Staphylococcus aureus [11]": {"test_system": "Staphylococcus aureus", "experiment": "Induction of iron starvation in methicillin-resistant Staphylococcus aureus BAA-1707 biofilms assessed as upregulation of sfaA gene expression at 1 uM incubated for 4 hrs by RT-qPCR analysis", "type": "functional", "in_short": "as §2"}, "HepG2": {"test_system": "HepG2", "experiment": "Cytotoxicity against human HepG2 cells assessed as reduction in cell viability […] by Alamar blue assay", "type": "toxicity, cell-based"}, "Staphylococcus aureus [12]": {"test_system": "Staphylococcus aureus", "experiment": "Induction of iron starvation in methicillin-resistant Staphylococcus aureus BAA-1707 biofilms assessed as upregulation of sbnC gene expression at 1/10XMBEC incubated for 4 hrs by RT-qPCR analysis", "type": "functional", "in_short": "as §2"}, "[13]": {"test_system": "Mycobacterium tuberculosis", "experiment": "Antibacterial activity against Mycobacterium tuberculosis CDC1551 assessed as bacterial growth inhibition incubated for 5 days by luminescence based analysis", "type": "functional", "conditions": "CDC1551, 120 h, time 5 day", "in_short": "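Bioluminescent Mtb-lux CDC1551 reporter grown in Middlebrook 7H9 with 0.05% Tween 80, 10% OADC and kanamycin to OD600 0.4–0.8, then diluted to OD600 0.02. Added to twofold drug dilutions (0.003–200 μM). Incubated 5 days at 37 °C, 5% CO2. Luminescence read against 1% DMSO and 10 μM rifampicin controls to give % growth inhibition. MIC taken from a modified Gompertz fit.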"}, "Staphylococcus aureus [14]": {"test_system": "Staphylococcus aureus", "experiment": "Antibacterial activity against methicillin-resistant Staphylococcus aureus 138 assessed as bacterial growth inhibition", "type": "functional"}, "Staphylococcus aureus [15]": {"test_system": "Staphylococcus aureus", "experiment": "Antibacterial activity against methicillin-resistant Staphylococcus aureus 147 assessed as bacterial growth inhibition", "type": "functional"}, "Staphylococcus aureus [16]": {"test_system": "Staphylococcus aureus", "experiment": "Induction of iron starvation in methicillin-resistant Staphylococcus aureus BAA-1707 biofilms assessed as upregulation of sfaA gene expression at 1/10XMBEC incubated for 4 hrs by RT-qPCR analysis", "type": "functional", "in_short": "as §2"}, "[17]": {"test_system": "Mycobacterium tuberculosis", "experiment": "Antibacterial activity against Mycobacterium tuberculosis H37Ra ATCC 25177 assessed as bacterial growth inhibition incubated for 7 days by absorbance based analysis", "type": "functional", "conditions": "H37Ra ATCC 25177, 168 h, time 7 day", "in_short": "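H37Ra grown 2 weeks in Middlebrook 7H9, then diluted to OD600 0.01. Compounds added in twofold dilutions, final 0.024–50 μM, with 0.5% DMSO and streptomycin as positive control. Incubated 7 days at 37 °C. MIC is the lowest concentration with no growth, with OD600 recorded. At least three independent experiments.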"}, "Staphylococcus aureus [18]": {"test_system": "Staphylococcus aureus", "experiment": "Antibiofilm activity against methicillin-resistant Staphylococcus aureus BAA-1707 biofilms assessed as biofilm killing at MBEC measured by CBD assay", "type": "functional"}, "Staphylococcus aureus [19]": {"test_system": "Staphylococcus aureus", "experiment": "Antibiofilm activity against methicillin-resistant Staphylococcus aureus BAA-1707 biofilms assessed as reduction of viable biofilm cells at MBEC measured by CBD assay", "type": "functional", "in_short": "as §3"}, "[20]": {"test_system": "Staphylococcus epidermidis", "experiment": "Bactericidal activity against methicillin-resistant Staphylococcus epidermidis ATCC 35984 planktonic cells assessed as planktonic eradication incubated for 24 hrs followed by incubation for overnight in fresh medium by Calgary biofilm device assay", "type": "functional", "in_short": "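Calgary biofilm device. Biofilms grown 24 h at 37 °C in TSB with 0.5% glucose, then challenged 24 h with twofold compound dilutions. 20 μL of challenge medium transferred into fresh TSB with 0.5% glucose and incubated overnight at 37 °C. MBC is the concentration with no visible turbidity. At least three independent experiments.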"}},
  "note": "Calls of active or inactive are those of the source. The rule behind the calls is not given here.",
  "data": [
    {"smiles": "Cc1cccc2nc3c(O)c(Br)c(Cl)c(Br)c3nc12", "values": [
      {"measurement": "IC50", "setting": "J774", "result": "> 200", "unit": "µM"},
      {"measurement": "MIC", "setting": "Enterococcus faecium", "result": 0.1, "unit": "µM"},
      {"measurement": "MIC", "setting": "Enterococcus faecalis", "result": 0.2, "unit": "µM"},
      {"measurement": "Activity", "setting": "Staphylococcus aureus [1]", "result": "Active"},
      {"measurement": "Activity", "setting": "Staphylococcus aureus [2]", "result": "Active"},
      {"measurement": "MIC", "setting": "Staphylococcus aureus [3]", "result": 0.08, "unit": "µM"},
      {"measurement": "MIC", "setting": "Staphylococcus aureus [4]", "result": 0.06, "unit": "µM"},
      {"measurement": "MIC", "setting": "Staphylococcus aureus [5]", "result": 0.06, "unit": "µM"},
      {"measurement": "MBEC", "setting": "Staphylococcus aureus [6]", "result": 1.56, "unit": "µM"},
      {"measurement": "Activity", "setting": "Staphylococcus aureus [7]", "result": "Active"},
      {"measurement": "Activity", "setting": "[8]", "result": "Active"},
      {"measurement": "Activity", "setting": "[9]", "result": 3.65, "unit": "log10CFU"},
      {"measurement": "Activity", "setting": "Staphylococcus aureus [10]", "result": "Active"},
      {"measurement": "IC50", "setting": "HeLa", "result": "> 100", "unit": "µM"},
      {"measurement": "Activity", "setting": "Staphylococcus aureus [11]", "result": "Active"},
      {"measurement": "IC50", "setting": "HepG2", "result": "> 200", "unit": "µM"},
      {"measurement": "Activity", "setting": "Staphylococcus aureus [12]", "result": "Active"},
      {"measurement": "MIC", "setting": "[13]", "result": 1.59, "unit": "µM"},
      {"measurement": "MIC", "setting": "Staphylococcus aureus [14]", "result": 0.06, "unit": "µM"},
      {"measurement": "MIC", "setting": "Staphylococcus aureus [15]", "result": 0.06, "unit": "µM"},
      {"measurement": "Activity", "setting": "Staphylococcus aureus [16]", "result": "Active"},
      {"measurement": "MIC", "setting": "[17]", "result": "[…]"},
      {"measurement": "Activity", "setting": "Staphylococcus aureus [18]", "result": 99.9, "unit": "%"},
      {"measurement": "Activity", "setting": "Staphylococcus aureus [19]", "result": 2.55, "unit": "log10CFU"},
      {"measurement": "MBC", "setting": "[20]", "result": 0.78, "unit": "µM"}
    ]}
  ]
}
